Experimental data: ChEMBL document CHEMBL4351018, “Novel phenanthridin-6(5H)-one derivatives as potent and selective BET bromodomain inhibitors: Rational design, synthesis and biological evaluation” (Eur J Med Chem, 2019)
pIC50: −log10 of the molar value.

Columns and labels:
[1] = biological target: Bromodomain-containing protein 4 (Homo sapiens, UniProt O60885); assay: Inhibition of recombinant human His-tagged BRD4 bromodomain 1/2 (2 to 1362 residues) expressed in […] insect cells using biotinylated H4(1 to 21)K5/8/12/16Ac peptide as substrate preincubated for 30 mins followed by substrate addition and measured after 30 mins by Alpha screen assay
SGC-7901 = assay: Antiproliferative activity against human SGC7901 cells incubated for 48 hrs by MTT assay; assay type: functional, cell-based; settings: SGC-7901, 48 h
Outline: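 Cells kept in DMEM or RPMI 1640 with 10% FBS at 37 °C, 5% CO2. MTT added for 4 h at 37 °C, formazan dissolved in DMSO, OD read at 570 nm. Survival % taken relative to blank and control wells. Triplicate runs; IC50 from curve fit.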

A549 [2] = assay: Induction of apoptosis in human A549 cells assessed as late apoptotic cells at 0.3 uM incubated for 48 hrs by annexin V-FITC/PI double staining based flow cytometric analysis (reference value: 0.039%); assay type: functional
A549 [3] = assay: Induction of apoptosis in human A549 cells assessed as late apoptotic cells at 5.0 uM incubated for 48 hrs by annexin V-FITC/PI double staining based flow cytometric analysis (reference value: 0.039%); assay type: functional
[4] = AUC (0 to t) in Sprague-Dawley rat at 2.5 mg/kg, iv measured for 0.083 to 24 hrs by LC-MS/MS/MS analysis; assay type: ADME, organism-based; parameters: time upper 24 hr, dose 2.5 mg/kg, time lower 0.083 hr, route intravenous; settings: in vivo
[5] = AUC (0 to infinity) in Sprague-Dawley rat at 2.5 mg/kg, iv measured for 0.083 to 24 hrs by LC-MS/MS/MS analysis; assay type: ADME, organism-based; parameters: dose 2.5 mg/kg, time infinity, route intravenous; settings: in vivo
[6] = MRT (0 to t) in Sprague-Dawley rat at 2.5 mg/kg, iv measured for 0.083 to 24 hrs by LC-MS/MS analysis; assay type: ADME, organism-based; settings: in vivo
[7] = Cmax in Sprague-Dawley rat at 2.5 mg/kg, iv measured for 0.083 to 24 hrs by LC-MS/MS analysis; assay type: ADME, organism-based; parameters: dose 2.5 mg/kg, route intravenous; settings: in vivo
[8] = MRT (0 to t) in Sprague-Dawley rat at 10 mg/kg, po measured for 0.083 to 24 hrs by LC-MS/MS analysis; assay type: ADME, organism-based; settings: in vivo
[9] = Volume of distribution at steady state in Sprague-Dawley rat at 10 mg/kg, po measured for 0.083 to 24 hrs by LC-MS/MS analysis; assay type: ADME, organism-based; settings: in vivo
[10] = Oral bioavailability in Sprague-Dawley rat at 10 mg/kg measured for 0.083 to 24 hrs by LC-MS/MS analysis; assay type: ADME, organism-based; settings: in vivo
A549 [11] = assay: Induction of cell cycle arrest in human A549 cells assessed as accumulation at […] phase at 0.3 uM incubated for 48 hrs by BrdU/PI staining based flow cytometric analysis; assay type: functional
Outline: (§1)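 Subconfluent A549 cells exposed 48 h to 0.3–5.0 μM with DMSO vehicle control. Pulse-labelled with 10 μM BrdU for 30 min at 37 °C before harvest. Fixed in 70% ethanol, denatured in 2 M HCl, neutralised, then stained with fluorescein anti-BrdU antibody and propidium iodide. Analysed by flow cytometry with 488 nm excitation.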

A549 [12] = assay: Induction of cell cycle arrest in human A549 cells assessed as accumulation at […] phase at 1.0 uM incubated for 48 hrs by BrdU/PI staining based flow cytometric analysis; assay type: functional; outline: as §1

COc1ccc(Cl)cc1S(=O)(=O)Nc1ccc2[nH]c(=O)c3ccccc3c2c1
pIC50 [1]: 6.62 | pIC50 (SGC-7901): 5.27 | Activity (A549 [2]): 2.63% | Activity (A549 [3]): 8.25% | AUC(0-t) [4]: 383 ng·h/mL | AUC(0-inf) [5]: 505 ng·h/mL | MRT last [6]: 7.93 h | Cmax [7]: 96.9 ng/mL | MRT last [8]: 7.52 h | Vdss [9]: 97.34 L/kg | bioavailability [10]: 36.6% | Activity (A549 [11]): 60.84% | Activity (A549 [12]): 70.3%
